# Assay results reported in publication PMC5116011 (The Journal of antibiotics, 2016).
# Read-outs that look alike come from different tables or passages of the source.
# Key:
# [1] = cited from earlier work
# [2] = tested on: P. vulgaris ATCC 33420; assay: MIC, microbroth dilution in Mueller-Hinton broth; format: cell-based; conditions: Proteus vulgaris, ATCC33420, read-out: MIC PV
# [3] = tested on: S. pyogenes ATCC700294; assay: MIC, microbroth dilution in Mueller-Hinton broth; format: cell-based; conditions: Streptococcus pyogenes, ATCC700294, read-out: MIC SPy
# In short: (§1)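 CLSI broth microdilution in cation-adjusted Mueller-Hinton broth. Inocula were grown from MH agar colonies in MH broth, with a final inoculum of 10^5 CFU/ml. Test compound final range was 200–0.2 µg/ml, incubated 37°C for 18–20 h. MIC was the lowest concentration preventing visible growth. Runs were at least duplicate, and the mean MIC was reported.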
# [4] = tested on: E. coli BW25113 ΔtolC derivative JW5503-1; assay: MIC, microbroth dilution in Mueller-Hinton broth; format: cell-based, Escherichia coli; conditions: for MIC: Escherichia coli
# [5] = tested on: B. subtilis ATCC23857; assay: MIC, microbroth dilution in Mueller-Hinton broth; format: cell-based; conditions: Bacillus subtilis, ATCC23857, read-out: MIC BS
# In short: as §1
# [6] = tested on: E. faecalis ATCC33186; assay: MIC, microbroth dilution in Mueller-Hinton broth; format: cell-based; conditions: Enterococcus faecalis, ATCC33186, read-out: MIC EF
# In short: as §1
# [7] = tested on: P. aeruginosa PA01; assay: MIC, microbroth dilution in Mueller-Hinton broth; format: cell-based, Pseudomonas aeruginosa; conditions: for MIC: Pseudomonas aeruginosa
# [8] = tested on: E. coli ATCC 35218 (Low-level TEM-1); assay: MIC with and without clavulanic acid; format: cell-based; conditions: with clavulanic acid (6 µg/ml)
# In short: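 Mueller-Hinton broth microdilution per CLSI, run in parallel without and with the β-lactamase inhibitor clavulanic acid (6 µg/ml). MH-broth-grown inoculum was at 10^5 CFU/ml final, with test compound at 200–0.2 µg/ml final. Incubation was 37°C, 18–20 h, and the visible-growth endpoint was read. At least duplicate determinations; the mean MIC was reported.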
# [9] = tested on: S. aureus -ATCC29213 (MSSA); assay: MIC, microbroth dilution in Mueller-Hinton broth; format: cell-based; conditions: Staphylococcus aureus, read-out: MIC MSSA
# In short: as §1
# [10] = tested on: E. coli BW25113; assay: MIC, microbroth dilution in Mueller-Hinton broth; format: cell-based, Escherichia coli
# [11] = tested on: S. aureus NRS 70 (MRSA); assay: MIC, microbroth dilution in Mueller-Hinton broth; format: cell-based; conditions: Staphylococcus aureus, MRSA|NRS70, read-out: MIC MRSA
# In short: as §1
# [12] = tested on: P. mirabilis ATCC 25933; assay: MIC, microbroth dilution in Mueller-Hinton broth; format: cell-based; conditions: Proteus mirabilis, ATCC25933, read-out: MIC PM
# [13] = tested on: S. pneumoniae R6; assay: MIC, microbroth dilution in Mueller-Hinton broth; format: cell-based; conditions: Streptococcus pneumoniae, R6, read-out: MIC SP
# In short: as §1
# [14] = tested on: B. anthracis sterne; assay: microbe, parasite or virus in culture; format: cell-based; conditions: Bacillus anthracis, read-out: MIC BA
# [15] = tested on: E. coli BW25113 ΔampC derivative JW4111-2; format: cell-based, Escherichia coli
compound,measurement,setting,value
O=C(N[C@H]1COC(=O)[C@@H](NC(=O)c2cccc(O)c2O)COC(=O)[C@@H](NC(=O)c2cccc(O)c2O)COC1=O)c1cccc(O)c1O [enterobactin],pM,"[1]; E. coli enterobactin, ref [42]",35.6
CC1(C)SC2C(NC(=O)C(NC(=O)C3=C(O)C(Cc4ccc(F)cc4)NC3=O)c3ccccc3)C(=O)N2C1C(=O)O (stereo not drawn) [Compound 2782],MIC,[2],12.5 mg/L
same,MIC,[3],0.78 mg/L
same,MIC,"[4]; BW25113, read-out: MIC ECΔtolC",1.56 mg/L
same,MIC,"[4]; BW25113, read-out: MIC ECΔtolC MH",1.56 mg/L
same,MIC,"[4]; BW25113, read-out: MIC ECΔtolC MH+BP",3.13 mg/L
same,MIC ECΔtolC MH+BP/CCCP,[4]; {},1.56 mg/L
same,MIC ECΔtolC MH+CCCP,[4]; {},1.56 mg/L
same,MIC,[5],1.56 mg/L
same,MIC,[6],6.25 mg/L
same,MIC PA MH+BP/CCCP,"[7]; P. aeruginosa PA01, MH broth with 30 µg/ml 2,2′-bipyridyl and 50 µg/ml CCCP",12.5 mg/L
same,MIC PA +,"[7]; P. aeruginosa PA01, with clavulanic acid (6µg/ml)",12.5 mg/L
same,MIC,"[7]; PA01, read-out: MIC PA",25 mg/L
same,MIC,"[7]; PA01, read-out: MIC PA MH",25 mg/L
same,MIC,"[7]; PA01, read-out: MIC PA MH+BP",25 mg/L
same,MIC,"[7]; PA01, read-out: MIC PA MH+CCCP",12.5 mg/L
same,MIC ATCC 35218 (Low-level TEM-1) + CLV,[8],25 mg/L
same,MIC,[9],0.39 mg/L
same,MIC EC MH+BP/CCCP,"[10]; E. coli BW25113, MH broth with 30 µg/ml 2,2′-bipyridyl and 50 µg/ml CCCP",3.13 mg/L
same,MIC EC +,"[10]; E. coli BW25113, with clavulanic acid (6µg/ml)",3.13 mg/L
same,MIC,"[10]; Escherichia coli, BW25113, read-out: MIC EC, E. coli BW25113, Mueller-Hinton broth (Table 2)",25 mg/L
same,MIC,[11],12.5 mg/L
same,MIC,[12],12.5 mg/L
same,MIC,[13],0.39 mg/L
same,MIC,[14],3.13 mg/L
same,MIC,"[15]; Escherichia coli, BW25113, read-out: MIC ECΔampC −",6.25 mg/L
same,MIC ECΔampC +,[15]; {},3.13 mg/L
CN1[C@@H]([C@H]2CSC(c3ccccc3O)=N2)SC[C@H]1C(=O)O [pyochelin],pM,"[1]; pyochelin, ref [43], [44]",6
same,Kd,"[1]; read-out: Kd for iron, pyochelin, ref [43], [44]",10 µM
pyoverdin,pM,"[1]; P. aeruginosa pyoverdin, ref [45], [46]",27
